pIC50: −log10 of the molar value. Values after ≈ are worked out from the molar mass of the structure shown. Active and inactive are the calls of the source. No cut-off for these calls is given here.
Tests used:
[1] = system: A-431; assay: Antiproliferative activity against human A431 cells after 24 to 48 hrs by WST1 assay; type: functional, cell-based
[2] = system: A549; assay: Antiproliferative activity against human A549 cells after 24 to 48 hrs by WST1 assay; type: functional, cell-based
[3] = system: B16-F10; assay: Growth inhibition of mouse B16F10 cells at 10 ug/mL after 24 to 48 hrs by WST1 assay; type: functional; conditions: read-out: GI
Method in brief: (§1)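 Single-concentration growth inhibition at 10 µg/mL, the top concentration used because higher levels precipitated in culture medium. Three separate experiments, each in triplicate.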

[4] = molecular target: T1, Epidermal growth factor receptor (Homo sapiens, UniProt P00533); assay: Inhibition of EGFR in human A431 cell lysate using tyrosine/glutamic acid polymer as substrate by ELISA; set-up: species or system A-431
[5] = system: MCF7; assay: cells; conditions: Homo sapiens
[6] = system: B16-F10; assay: cells; conditions: Mus musculus
[7] = molecular target: T1, Epidermal growth factor receptor; assay: Inhibition of EGFR in human A431 cells assessed as inhibition of EGF-stimulated autophosphorylation at 100 nM incubated for 1 hr prior to EGF-induction measured after 15 mins by Western blot analysis; type: cell-based; conditions: A-431
Method in brief: (§2)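 A431 cells were incubated […] with compound at 10 or 100 nM, then stimulated with EGF. Whole-cell lysates were Western blotted with an anti-phosphotyrosine antibody to detect EGFR autophosphorylation.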

[8] = system: A549; assay: Growth inhibition of human A549 cells at 10 ug/mL after 24 to 48 hrs by WST1 assay; type: functional; conditions: read-out: GI; method in brief: as §1
[9] = system: MCF7; assay: Growth inhibition of human MCF7 cells at 10 ug/mL after 24 to 48 hrs by WST1 assay; type: functional; conditions: read-out: GI; method in brief: as §1
[10] = molecular target: Receptor tyrosine-protein kinase erbB-2 (Homo sapiens, UniProt P04626); assay: Inhibition of recombinant HER2 expressed in baculovirus infected Sf9 cells using [32P]ATP incubated for 30 mins prior to ATP addition measured after 20 mins by liquid scintillation counting
[11] = molecular target: Vascular endothelial growth factor receptor 2 (Homo sapiens, UniProt P35968); assay: Inhibition of VEGFR2 using ATP incubated for 30 mins prior to ATP addition measured after 60 mins by fluorimetry
[12] = molecular target: T1, Epidermal growth factor receptor; assay: Inhibition of EGFR in human A431 cells assessed as inhibition of EGF-stimulated autophosphorylation at 10 nM incubated for 1 hr prior to EGF-induction measured after 15 mins by Western blot analysis; type: cell-based; conditions: A-431; method in brief: as §2

T1 sequence (P00533 whole entry): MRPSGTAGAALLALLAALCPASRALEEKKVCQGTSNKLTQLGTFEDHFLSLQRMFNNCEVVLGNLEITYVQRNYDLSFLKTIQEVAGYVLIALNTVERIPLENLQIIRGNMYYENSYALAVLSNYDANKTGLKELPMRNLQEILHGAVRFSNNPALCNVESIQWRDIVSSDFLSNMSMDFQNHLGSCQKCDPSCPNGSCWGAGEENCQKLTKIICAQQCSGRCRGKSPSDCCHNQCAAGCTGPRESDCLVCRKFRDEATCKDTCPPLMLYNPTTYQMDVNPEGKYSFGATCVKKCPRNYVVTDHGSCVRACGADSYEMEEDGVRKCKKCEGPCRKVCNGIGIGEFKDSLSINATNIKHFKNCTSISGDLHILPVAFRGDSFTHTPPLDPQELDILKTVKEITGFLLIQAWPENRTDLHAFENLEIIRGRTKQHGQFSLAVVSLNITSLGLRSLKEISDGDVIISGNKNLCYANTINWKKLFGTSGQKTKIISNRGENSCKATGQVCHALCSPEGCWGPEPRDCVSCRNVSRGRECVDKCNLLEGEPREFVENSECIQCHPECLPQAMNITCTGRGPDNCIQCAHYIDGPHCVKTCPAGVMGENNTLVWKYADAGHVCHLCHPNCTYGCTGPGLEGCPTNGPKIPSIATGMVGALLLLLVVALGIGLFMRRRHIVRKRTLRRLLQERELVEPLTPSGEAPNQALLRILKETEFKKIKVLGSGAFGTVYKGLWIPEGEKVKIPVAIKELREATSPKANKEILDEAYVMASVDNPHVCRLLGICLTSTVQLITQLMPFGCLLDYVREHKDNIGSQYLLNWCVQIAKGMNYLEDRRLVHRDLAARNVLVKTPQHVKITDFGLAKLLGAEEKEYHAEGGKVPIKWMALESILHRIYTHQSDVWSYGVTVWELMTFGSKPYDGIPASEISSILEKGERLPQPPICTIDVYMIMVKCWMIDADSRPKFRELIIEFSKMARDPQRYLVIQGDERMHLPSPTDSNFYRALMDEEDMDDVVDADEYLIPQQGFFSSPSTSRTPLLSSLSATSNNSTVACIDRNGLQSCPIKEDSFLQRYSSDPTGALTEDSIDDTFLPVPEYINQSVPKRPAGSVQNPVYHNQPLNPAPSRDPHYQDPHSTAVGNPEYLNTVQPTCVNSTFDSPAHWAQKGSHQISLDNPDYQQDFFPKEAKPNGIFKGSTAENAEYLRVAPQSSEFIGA
Vascular endothelial growth factor receptor 2, sequence (P35968 whole entry): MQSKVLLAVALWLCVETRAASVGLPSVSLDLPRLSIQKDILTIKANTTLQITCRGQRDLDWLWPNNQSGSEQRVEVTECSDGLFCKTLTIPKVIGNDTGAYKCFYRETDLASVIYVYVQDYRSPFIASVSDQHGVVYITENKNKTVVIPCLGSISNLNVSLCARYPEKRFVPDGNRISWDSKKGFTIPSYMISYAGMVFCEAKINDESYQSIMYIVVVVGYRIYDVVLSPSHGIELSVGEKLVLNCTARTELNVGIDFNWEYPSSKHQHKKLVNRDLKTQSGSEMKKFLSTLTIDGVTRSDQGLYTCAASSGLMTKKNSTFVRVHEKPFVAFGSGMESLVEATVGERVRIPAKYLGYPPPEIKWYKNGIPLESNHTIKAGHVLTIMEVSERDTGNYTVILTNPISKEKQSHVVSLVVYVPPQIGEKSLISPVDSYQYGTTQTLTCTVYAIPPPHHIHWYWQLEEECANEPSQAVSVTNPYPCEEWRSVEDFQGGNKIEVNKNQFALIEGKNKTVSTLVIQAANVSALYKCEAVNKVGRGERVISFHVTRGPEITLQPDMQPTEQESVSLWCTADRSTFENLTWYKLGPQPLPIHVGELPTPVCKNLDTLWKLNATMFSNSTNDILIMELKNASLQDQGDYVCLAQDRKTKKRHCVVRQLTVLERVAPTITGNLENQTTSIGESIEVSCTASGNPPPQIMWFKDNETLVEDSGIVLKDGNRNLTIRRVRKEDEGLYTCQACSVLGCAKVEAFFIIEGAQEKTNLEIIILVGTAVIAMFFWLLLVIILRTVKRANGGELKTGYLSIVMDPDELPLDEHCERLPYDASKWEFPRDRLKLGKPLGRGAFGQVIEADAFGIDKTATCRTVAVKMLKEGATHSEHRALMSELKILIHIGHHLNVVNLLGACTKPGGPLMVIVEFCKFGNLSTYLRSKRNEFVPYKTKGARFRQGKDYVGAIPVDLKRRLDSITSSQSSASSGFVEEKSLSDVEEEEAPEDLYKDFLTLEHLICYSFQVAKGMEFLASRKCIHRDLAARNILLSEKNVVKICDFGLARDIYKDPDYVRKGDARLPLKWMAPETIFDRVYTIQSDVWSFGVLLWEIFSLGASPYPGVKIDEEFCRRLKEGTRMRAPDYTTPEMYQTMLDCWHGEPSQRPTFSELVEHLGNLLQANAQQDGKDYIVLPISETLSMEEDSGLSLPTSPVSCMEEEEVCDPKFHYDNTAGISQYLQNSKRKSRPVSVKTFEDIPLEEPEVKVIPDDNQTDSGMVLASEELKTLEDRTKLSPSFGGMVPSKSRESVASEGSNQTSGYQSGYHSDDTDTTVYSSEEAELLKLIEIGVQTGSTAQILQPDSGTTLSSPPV
Receptor tyrosine-protein kinase erbB-2, sequence (P04626 whole entry): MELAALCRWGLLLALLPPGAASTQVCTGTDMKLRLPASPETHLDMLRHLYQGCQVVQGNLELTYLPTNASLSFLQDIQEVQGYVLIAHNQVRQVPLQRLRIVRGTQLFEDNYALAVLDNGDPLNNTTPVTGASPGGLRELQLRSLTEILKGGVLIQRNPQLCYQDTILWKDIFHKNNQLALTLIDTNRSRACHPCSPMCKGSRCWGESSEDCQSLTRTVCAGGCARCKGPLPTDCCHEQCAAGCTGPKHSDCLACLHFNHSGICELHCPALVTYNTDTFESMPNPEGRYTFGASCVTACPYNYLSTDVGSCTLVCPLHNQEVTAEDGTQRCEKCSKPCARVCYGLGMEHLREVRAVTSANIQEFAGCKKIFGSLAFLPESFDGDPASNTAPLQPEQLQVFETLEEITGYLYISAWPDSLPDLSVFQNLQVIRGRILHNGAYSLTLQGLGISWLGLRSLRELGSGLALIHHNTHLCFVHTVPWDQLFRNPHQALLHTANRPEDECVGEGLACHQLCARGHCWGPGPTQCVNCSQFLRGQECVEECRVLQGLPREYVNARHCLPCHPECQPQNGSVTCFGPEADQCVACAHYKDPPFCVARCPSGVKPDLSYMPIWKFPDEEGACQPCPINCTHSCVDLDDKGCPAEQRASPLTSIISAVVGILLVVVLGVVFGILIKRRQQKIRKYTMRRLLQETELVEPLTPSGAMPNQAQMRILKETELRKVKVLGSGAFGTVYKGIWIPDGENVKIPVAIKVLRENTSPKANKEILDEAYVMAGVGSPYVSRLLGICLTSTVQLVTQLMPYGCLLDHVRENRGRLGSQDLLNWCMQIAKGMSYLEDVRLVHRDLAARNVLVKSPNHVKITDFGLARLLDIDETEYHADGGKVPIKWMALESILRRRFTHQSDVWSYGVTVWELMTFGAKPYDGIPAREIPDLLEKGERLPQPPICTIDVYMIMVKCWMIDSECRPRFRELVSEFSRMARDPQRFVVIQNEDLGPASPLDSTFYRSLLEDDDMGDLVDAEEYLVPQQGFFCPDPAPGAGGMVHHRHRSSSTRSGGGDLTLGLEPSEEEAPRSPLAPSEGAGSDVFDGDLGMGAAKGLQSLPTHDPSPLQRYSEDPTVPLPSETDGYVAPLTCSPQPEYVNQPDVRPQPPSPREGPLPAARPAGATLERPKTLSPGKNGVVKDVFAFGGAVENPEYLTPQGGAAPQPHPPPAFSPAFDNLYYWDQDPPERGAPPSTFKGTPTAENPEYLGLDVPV

Row | IC50 [1] [µg/mL] | IC50 [2] [µg/mL] | pIC50 [4] | IC50 [5] [µg/mL] | IC50 [6] [µg/mL] | inhibition [7] | pIC50 [10] | pIC50 [11] | inhibition [12] | Structure (SMILES) | inhibition of growth at 10 µg/mL [3] [%] | inhibition of growth at 10 µg/mL [8] [%] | inhibition of growth at 10 µg/mL [9] [%]
1 | 46.6 (≈ 108 µM) | > 100 | 5.89 | > 100 | 9.86 (≈ 22.8 µM) |  |  |  |  | O=C(Nc1ccc2ncnc(Nc3cccc(Cl)c3)c2c1)c1cccc2c1OCCO2 |  | < 50 | < 50
2 | 19.9 (≈ 45.9 µM) | 61.2 (≈ 141 µM) | 5.56 | 52.2 (≈ 121 µM) | > 100 |  |  |  |  | O=C(Nc1ccc2ncnc(Nc3cccc(Cl)c3)c2c1)C1COc2ccccc2O1 (stereo unspecified) | < 50 |  | 
3 |  |  |  | 23.1 (≈ 55.3 µM) | 16.3 (≈ 39 µM) |  |  |  |  | Clc1cccc(Nc2ncnc3ccc(NCc4ccc5c(c4)OCCO5)cc23)c1 |  |  | 
4 | 2.77 (≈ 5.8 µM) | 15.5 (≈ 32.5 µM) | 7.01 | 5.02 (≈ 10.5 µM) | 1.99 (≈ 4.17 µM) | Active | 5.32 | < 5.00 | Active | Brc1cccc(Nc2ncnc3ccc(NCc4ccc5c(c4)OCCCO5)cc23)c1 |  |  | 
5 | 2.26 (≈ 6.27 µM) | 8.13 (≈ 22.6 µM) |  | 3.21 (≈ 8.91 µM) |  |  |  |  |  | COc1cc2ncnc(Nc3cccc(Br)c3)c2cc1OC |  |  | 
6 | 42.9 (≈ 89.9 µM) | 73.8 (≈ 155 µM) | 5.43 | > 100 | 50.1 (≈ 105 µM) | Active |  |  |  | O=C(Nc1ccc2ncnc(Nc3cccc(Br)c3)c2c1)C1COc2ccccc2O1 (stereo unspecified) |  |  | < 50

Further lines, the compound ahead of its results:

Row | Structure (SMILES) | IC50 [1] [µg/mL] | IC50 [2] [µg/mL] | pIC50 [4] | IC50 [5] [µg/mL] | IC50 [6] [µg/mL] | inhibition [7] | pIC50 [10] | pIC50 [11] | inhibition [12] | inhibition of growth at 10 µg/mL [3] [%] | inhibition of growth at 10 µg/mL [8] [%] | inhibition of growth at 10 µg/mL [9] [%]
7 | O=C(Nc1ccc2ncnc(Nc3cccc(Br)c3)c2c1)c1cccc2c1OCCO2 | 20.3 (≈ 42.6 µM) | 84 (≈ 176 µM) | 5.79 | 59.5 (≈ 125 µM) | > 100 |  |  |  |  | < 50 |  | 
8 | Brc1cccc(Nc2ncnc3ccc(NCc4ccc5c(c4)OCO5)cc23)c1 | 6.82 (≈ 15.2 µM) | 68.7 (≈ 153 µM) | 6.20 | 14.5 (≈ 32.2 µM) | 3.62 (≈ 8.06 µM) |  |  |  |  |  |  | 
9 | Brc1cccc(Nc2ncnc3ccc(NCc4ccc5c(c4)OCCCCO5)cc23)c1 | 15 (≈ 30.6 µM) | > 100 | 5.94 | 32.1 (≈ 65.2 µM) | 20.6 (≈ 42 µM) |  |  |  |  |  |  | 
10 | Clc1cccc(Nc2ncnc3ccc(NCc4ccc5c(c4)OCCCO5)cc23)c1 | 2.59 (≈ 5.98 µM) | 31 (≈ 71.7 µM) | 6.67 | 4.28 (≈ 9.89 µM) | 2.14 (≈ 4.94 µM) | Active |  |  |  |  |  | 
11 | Brc1cccc(Nc2ncnc3ccc(NCc4ccc5c(c4)OCCO5)cc23)c1 | 12.5 (≈ 27.1 µM) | 58.3 (≈ 126 µM) | 5.99 | 10.7 (≈ 23.1 µM) | 12 (≈ 25.9 µM) |  |  |  |  |  |  | 
12 | Clc1cccc(Nc2ncnc3ccc(NCc4ccc5c(c4)OCCCCO5)cc23)c1 | 13.3 (≈ 29.8 µM) | 44.8 (≈ 100 µM) | 6.04 | 21.3 (≈ 47.7 µM) | 17.5 (≈ 39.1 µM) |  | < 5.00 | < 5.00 |  |  |  | 
13 | Clc1cccc(Nc2ncnc3ccc(NCc4ccc5c(c4)OCO5)cc23)c1 |  |  |  | 7.36 (≈ 18.2 µM) |  |  | 5.19 | < 5.00 |  |  |  | 
